{"source": "ChEMBL document CHEMBL5136969", "about": "“A niclosamide-tobramycin hybrid adjuvant potentiates cefiderocol against P. aeruginosa” (2021)", "key": {"Pseudomonas aeruginosa [1]": {"tested_on": "Pseudomonas aeruginosa", "assay": "Potentiation of ciprofloxacin-induced antibiotic activity against Pseudomonas aeruginosa PAO1 assessed as MIC fold reduction at 8 ug/ml after 18 hrs by microbroth dilution method", "assay_type": "functional", "conditions": "dose 8 µg/ml", "summary_of_the_method": "(§1)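 Adjuvant held at a fixed 8 μg/mL while the antibiotic was 2-fold serially diluted in Mueller-Hinton broth (MHB), per CLSI microbroth dilution. Overnight cultures were adjusted in saline to 0.5 McFarland, then diluted 1:50 in MHB to about 5 × 10^5 CFU/mL final, and incubated 18 h at 37 °C. MIC was the lowest concentration with no visible turbidity, confirmed at 590 nm. Fold potentiation = MIC alone / MIC with adjuvant.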"}, "Escherichia coli [2]": {"tested_on": "Escherichia coli", "assay": "Potentiation of colistin-induced antibiotic activity against Escherichia coli ATCC 25922 assessed as MIC fold reduction at 8 ug/ml after 18 hrs by microbroth dilution method", "assay_type": "functional", "conditions": "dose 8 µg/ml", "summary_of_the_method": "as §1"}, "Acinetobacter baumannii [3]": {"tested_on": "Acinetobacter baumannii", "assay": "Potentiation of cefotaxime-induced antibiotic activity against Acinetobacter baumannii ATCC 17978 assessed as MIC fold reduction at 8 ug/ml after 18 hrs by microbroth dilution method", "assay_type": "functional", "conditions": "dose 8 µg/ml", "summary_of_the_method": "(§2)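 Initial screen in MHB using a fixed 8 μg mL−1 of adjuvant combined with each antibiotic under 2-fold dilution. Broth microdilution used about 5 × 10^5 CFU/mL at 37 °C for 18 h, with visible turbidity read and confirmed at 590 nm. Fold-potentiation = antibiotic MIC alone ÷ antibiotic MIC with adjuvant.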"}, "Escherichia coli [4]": {"tested_on": "Escherichia coli", "assay": "Potentiation of cefotaxime-induced antibiotic activity against Escherichia coli ATCC 25922 assessed as MIC fold reduction at 8 ug/ml after 18 hrs by microbroth dilution method", "assay_type": "functional", "conditions": "dose 8 µg/ml", "summary_of_the_method": "as §2"}, "Escherichia coli [5]": {"tested_on": "Escherichia coli", "assay": "Potentiation of ceftazidime-induced antibiotic activity against Escherichia coli ATCC 25922 assessed as MIC fold reduction at 8 ug/ml after 18 hrs by microbroth dilution method", "assay_type": "functional", "conditions": "dose 8 µg/ml", "summary_of_the_method": "as §1"}, "Pseudomonas aeruginosa [6]": {"tested_on": "Pseudomonas aeruginosa", "assay": "Potentiation of ceftolozane-induced antibiotic activity against Pseudomonas aeruginosa PAO1 assessed as MIC fold reduction at 8 ug/ml after 18 hrs by microbroth dilution method", "assay_type": "functional", "conditions": "dose 8 µg/ml", "summary_of_the_method": "as §1"}, "Pseudomonas aeruginosa [7]": {"tested_on": "Pseudomonas aeruginosa", "assay": "Potentiation of minocycline-induced antibiotic activity against Pseudomonas aeruginosa PAO1 assessed as MIC fold reduction at 8 ug/ml after 18 hrs by microbroth dilution method", "assay_type": "functional", "conditions": "dose 8 µg/ml", "summary_of_the_method": "as §1"}, "Escherichia coli [8]": {"tested_on": "Escherichia coli", "assay": "Potentiation of minocycline-induced antibiotic activity against Escherichia coli ATCC 25922 assessed as MIC fold reduction at 8 ug/ml after 18 hrs by microbroth dilution method", "assay_type": "functional", "conditions": "dose 8 µg/ml", "summary_of_the_method": "as §1"}, "Escherichia coli [9]": {"tested_on": "Escherichia coli", "assay": "Potentiation of doxycycline-induced antibiotic activity against Escherichia coli ATCC 25922 assessed as MIC fold reduction at 8 ug/ml after 18 hrs by microbroth dilution method", "assay_type": "functional", "conditions": "dose 8 µg/ml", "summary_of_the_method": "as §1"}, "Pseudomonas aeruginosa [10]": {"tested_on": "Pseudomonas aeruginosa", "assay": "Potentiation of chloamphenicol-induced antibiotic activity against Pseudomonas aeruginosa PAO1 assessed as MIC fold reduction at 8 ug/ml after 18 hrs by microbroth dilution method", "assay_type": "functional", "conditions": "dose 8 µg/ml", "summary_of_the_method": "as §1"}, "Escherichia coli [11]": {"tested_on": "Escherichia coli", "assay": "Potentiation of fosfomycin-induced antibiotic activity against Escherichia coli ATCC 25922 assessed as MIC fold reduction at 8 ug/ml after 18 hrs by microbroth dilution method", "assay_type": "functional", "conditions": "dose 8 µg/ml", "summary_of_the_method": "as §1"}, "Acinetobacter baumannii [12]": {"tested_on": "Acinetobacter baumannii", "assay": "Potentiation of cindamycin-induced antibiotic activity against Acinetobacter baumannii ATCC 17978 assessed as MIC fold reduction at 8 ug/ml after 18 hrs by microbroth dilution method", "assay_type": "functional", "conditions": "dose 8 µg/ml", "summary_of_the_method": "as §1"}, "Acinetobacter baumannii [13]": {"tested_on": "Acinetobacter baumannii", "assay": "Potentiation of pleuromutilin-induced antibiotic activity against Acinetobacter baumannii ATCC 17978 assessed as MIC fold reduction at 8 ug/ml after 18 hrs by microbroth dilution method", "assay_type": "functional", "conditions": "dose 8 µg/ml"}, "Escherichia coli [14]": {"tested_on": "Escherichia coli", "assay": "Potentiation of pleuromutilin-induced antibiotic activity against Escherichia coli ATCC 25922 assessed as MIC fold reduction at 8 ug/ml after 18 hrs by microbroth dilution method", "assay_type": "functional", "conditions": "dose 8 µg/ml"}, "Pseudomonas aeruginosa [15]": {"tested_on": "Pseudomonas aeruginosa", "assay": "Potentiation of trimethoprim-induced antibiotic activity against Pseudomonas aeruginosa PAO1 assessed as MIC fold reduction at 8 ug/ml after 18 hrs by microbroth dilution method", "assay_type": "functional", "conditions": "dose 8 µg/ml"}, "Acinetobacter baumannii [16]": {"tested_on": "Acinetobacter baumannii", "assay": "Potentiation of trimethoprim-induced antibiotic activity against Acinetobacter baumannii ATCC 17978 assessed as MIC fold reduction at 8 ug/ml after 18 hrs by microbroth dilution method", "assay_type": "functional", "conditions": "dose 8 µg/ml"}, "Enterococcus faecalis": {"tested_on": "Enterococcus faecalis", "assay": "Antibacterial activity against Enterococcus faecalis ATCC 29212 assessed as reduction in bacterial growth after 18 hrs by microbroth dilution method", "assay_type": "functional", "summary_of_the_method": "(§3)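 CLSI microbroth dilution in MHB. Overnight cultures were adjusted to 0.5 McFarland in saline, diluted 1:50, and inoculated at about 5 × 10^5 CFU/mL. Agents were 2-fold serially diluted and incubated 18 h at 37 °C. MIC is the lowest concentration without visible turbidity, confirmed by absorbance at 590 nm. Medium with and without cells served as controls.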"}, "Pseudomonas aeruginosa [17]": {"tested_on": "Pseudomonas aeruginosa", "assay": "Potentiation of cefotaxime-induced antibiotic activity against […] Pseudomonas aeruginosa PAO1 assessed as MIC fold reduction at 8 ug/ml after 18 hrs by microbroth dilution method", "assay_type": "functional, organism-based", "conditions": "dose 8.0 µg/ml", "summary_of_the_method": "as §1"}, "Pseudomonas aeruginosa [18]": {"tested_on": "Pseudomonas aeruginosa", "assay": "Potentiation of ceftazidime-induced antibiotic activity against MDR clinical isolate Pseudomonas aeruginosa PA259 assessed as MIC fold reduction at 8 ug/ml after 18 hrs by microbroth dilution method", "assay_type": "functional, organism-based", "conditions": "dose 8.0 µg/ml", "summary_of_the_method": "as §1"}, "Pseudomonas aeruginosa [19]": {"tested_on": "Pseudomonas aeruginosa", "assay": "Potentiation of cefiderocol-induced antibiotic activity against […] Pseudomonas aeruginosa PAO1 assessed as MIC fold reduction at 8 ug/ml after 18 hrs by microbroth dilution method", "assay_type": "functional, organism-based", "conditions": "dose 8.0 µg/ml", "summary_of_the_method": "as §2"}, "Acinetobacter baumannii [20]": {"tested_on": "Acinetobacter baumannii", "assay": "Antibacterial activity against Acinetobacter baumannii AB92247 assessed as reduction in bacterial growth after 18 hrs by microbroth dilution method", "assay_type": "functional", "summary_of_the_method": "as §3"}, "Acinetobacter baumannii [21]": {"tested_on": "Acinetobacter baumannii", "assay": "Antibacterial activity against Acinetobacter baumannii AB031 assessed as potentiation of cefiderocol antibacterial activity by measuring FIC after 18 hrs by microbroth dilution method", "assay_type": "functional", "summary_of_the_method": "(§4)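 Checkerboard in Mueller-Hinton broth: cefiderocol 2-fold diluted on one axis, adjuvant 2-fold on the other. Overnight cultures were adjusted to 0.5 McFarland in saline, diluted 1:50 in MHB, and inoculated at about 5 × 10^5 CFU/mL. Incubation was 18 h at 37 °C. Turbidity was read visually and confirmed at 590 nm. FIC index = FIC of antibiotic + FIC of adjuvant; ≤0.5 synergy, >4 antagonism.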"}, "Acinetobacter baumannii [22]": {"tested_on": "Acinetobacter baumannii", "assay": "Antibacterial activity against Acinetobacter baumannii AB92247 assessed as potentiation of cefiderocol antibacterial activity by measuring FIC after 18 hrs by microbroth dilution method", "assay_type": "functional", "summary_of_the_method": "as §4"}, "Escherichia coli [23]": {"tested_on": "Escherichia coli", "assay": "Antibacterial activity against Escherichia coli 107115 assessed as reduction in bacterial growth after 18 hrs by microbroth dilution method", "assay_type": "functional", "summary_of_the_method": "as §3"}, "Escherichia coli [24]": {"tested_on": "Escherichia coli", "assay": "Antibacterial activity against Escherichia coli 94474 assessed as reduction in bacterial growth after 18 hrs by microbroth dilution method", "assay_type": "functional", "summary_of_the_method": "as §3"}, "Klebsiella pneumoniae": {"tested_on": "Klebsiella pneumoniae", "assay": "Antibacterial activity against Klebsiella pneumoniae KP116381 assessed as reduction in bacterial growth after 18 hrs by microbroth dilution method", "assay_type": "functional", "summary_of_the_method": "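CLSI broth microdilution. Overnight cultures were adjusted in saline to 0.5 McFarland, diluted 1:50 in Mueller-Hinton broth (MHB), and inoculated at about 5 × 10^5 CFU/mL. Agents were 2-fold serially diluted in MHB, mixed 1:1 with inoculum, and held at 37 °C for 18 h. MIC was the lowest concentration with no visible turbidity, confirmed at 590 nm.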"}, "Escherichia coli [25]": {"tested_on": "Escherichia coli", "assay": "Antibacterial activity against Escherichia coli 94474 assessed as reduction in bacterial growth after 18 hrs in presence of cefiderocol by microbroth dilution method", "assay_type": "functional", "summary_of_the_method": "as §4"}, "Escherichia coli [26]": {"tested_on": "Escherichia coli", "assay": "Antibacterial activity against Escherichia coli ATCC 25922 assessed as potentiation of cefiderocol antibacterial activity by measuring FIC after 18 hrs by microbroth dilution method", "assay_type": "functional", "summary_of_the_method": "as §4"}}, "note": "Activity calls are given as the source filed them. The rule behind the calls is not given here."}
{"smiles": "NC[C@H]1O[C@H](O[C@H]2[C@H](OCCCCc3cn(-c4ccc(NC(=O)c5cc(Cl)ccc5O)cc4)nn3)[C@@H](O[C@H]3O[C@H](CO)[C@@H](O)[C@H](N)[C@H]3O)[C@H](N)C[C@@H]2N)[C@H](N)C[C@@H]1O", "values": [{"measurement": "fold change (FC)", "setting": "Pseudomonas aeruginosa [1]", "value": 4}, {"measurement": "fold change (FC)", "setting": "Escherichia coli [2]", "value": 4}, {"measurement": "fold change (FC)", "setting": "Acinetobacter baumannii [3]", "value": 4}, {"measurement": "fold change (FC)", "setting": "Escherichia coli [4]", "value": 4}, {"measurement": "fold change (FC)", "setting": "Escherichia coli [5]", "value": 4}, {"measurement": "fold change (FC)", "setting": "Pseudomonas aeruginosa [6]", "value": 4}, {"measurement": "fold change (FC)", "setting": "Pseudomonas aeruginosa [7]", "value": 4}, {"measurement": "fold change (FC)", "setting": "Escherichia coli [8]", "value": 4}, {"measurement": "fold change (FC)", "setting": "Escherichia coli [9]", "value": 4}, {"measurement": "fold change (FC)", "setting": "Pseudomonas aeruginosa [10]", "value": 4}, {"measurement": "fold change (FC)", "setting": "Escherichia coli [11]", "value": 4}, {"measurement": "fold change (FC)", "setting": "Acinetobacter baumannii [12]", "value": 4}, {"measurement": "fold change (FC)", "setting": "Acinetobacter baumannii [13]", "value": 4}, {"measurement": "fold change (FC)", "setting": "Escherichia coli [14]", "value": 4}, {"measurement": "fold change (FC)", "setting": "Pseudomonas aeruginosa [15]", "value": 4}, {"measurement": "fold change (FC)", "setting": "Acinetobacter baumannii [16]", "value": 4}, {"measurement": "MIC", "setting": "Enterococcus faecalis", "value": "> 128", "unit": "µg/mL"}, {"measurement": "Activity", "setting": "Pseudomonas aeruginosa [17]", "value": "Active"}, {"measurement": "Activity", "setting": "Pseudomonas aeruginosa [18]", "value": "Active"}, {"measurement": "Activity", "setting": "Pseudomonas aeruginosa [19]", "value": "Active"}, {"measurement": "MIC", "setting": "Acinetobacter baumannii [20]", "value": "> 128", "unit": "µg/mL"}, {"measurement": "FIC", "setting": "Acinetobacter baumannii [21]", "value": 0.5}, {"measurement": "FIC", "setting": "Acinetobacter baumannii [22]", "value": 0.5}, {"measurement": "MIC", "setting": "Escherichia coli [23]", "value": "> 128", "unit": "µg/mL"}, {"measurement": "MIC", "setting": "Escherichia coli [24]", "value": "> 128", "unit": "µg/mL"}, {"measurement": "MIC", "setting": "Klebsiella pneumoniae", "value": "> 128", "unit": "µg/mL"}, {"measurement": "MIC", "setting": "Escherichia coli [25]", "value": 8, "unit": "µg/mL"}, {"measurement": "FIC", "setting": "Escherichia coli [26]", "value": 0.5}]}
